The list is not random: actives were taken first. Their share in the collection is about 2.7%.
RBBP9 inh: human RBBP9 inhibitors, primary screen, biochemical, fluorescence polarization, FP-Rh probe, HTS; Serine hydrolase RBBP9 (Homo sapiens), O75884; recombinant RBBP9; inhibition, % at 7.94 µM; 0.2% of 220,000 active;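 active = inhibition above the campaign mean of all tested compounds plus 3 SD, cut at about 14% in these data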;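 also: plate controls were DMSO wells with RBBP9 for no effect and wells lacking RBBP9 protein for full effect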
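Test system – recombinant human RBBP9 · Input – RBBP9 2.5 µM in dispensing solution, pre-mixing · Medium – Tris buffer pH 8.0, NaCl, Pluronic · Schedule – preincubation 30 min plus labeling 45 min at 25 °C · Measured by – fluorescence polarization · Measure – % inhibition · Controls – DMSO and no-protein wells · Replicates – one well per compound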
Wee1 degr inh: Wee1 degradation inhibitors, primary screen, cell-based, HeLa, Wee1K328M-luciferase, luminescence. Wee1-like protein kinase (Homo sapiens), P30291. HeLa Luc-Wee1K328M stability; 100% = proteasome inhibitor MG132 effect. 1.2% of 220,000 active. reporter increase, % at 5 µM;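 active = activation above the mean of all tested compounds plus 3 SD, set per screening run, cut at about 8.8% in these data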;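 also: cells exposed to compound for 20 h before luminescence read; 0% = DMSO alone and 100% = MG132 at 30 µM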
Target sequence (P30291 whole entry K328M): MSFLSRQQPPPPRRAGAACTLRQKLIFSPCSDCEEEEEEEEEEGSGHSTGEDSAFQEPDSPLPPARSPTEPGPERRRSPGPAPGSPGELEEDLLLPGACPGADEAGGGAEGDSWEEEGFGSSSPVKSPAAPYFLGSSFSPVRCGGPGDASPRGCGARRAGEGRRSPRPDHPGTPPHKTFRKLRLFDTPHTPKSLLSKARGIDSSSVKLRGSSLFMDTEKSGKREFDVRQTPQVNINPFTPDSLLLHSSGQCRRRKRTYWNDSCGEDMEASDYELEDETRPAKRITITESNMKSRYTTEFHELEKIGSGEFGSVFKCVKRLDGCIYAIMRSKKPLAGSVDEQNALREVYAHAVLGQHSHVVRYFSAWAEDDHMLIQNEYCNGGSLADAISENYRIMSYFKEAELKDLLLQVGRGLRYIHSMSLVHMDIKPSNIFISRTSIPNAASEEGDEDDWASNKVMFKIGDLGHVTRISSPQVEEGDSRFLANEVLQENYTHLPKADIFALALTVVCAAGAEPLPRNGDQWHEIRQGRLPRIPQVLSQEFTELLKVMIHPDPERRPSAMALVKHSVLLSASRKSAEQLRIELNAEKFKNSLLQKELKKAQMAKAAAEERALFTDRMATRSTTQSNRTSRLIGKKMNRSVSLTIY
TNF death inh: inhibitors of TNF-alpha triggered necroptosis, primary screen, cell-based, Jurkat FADD-/-, single concentration | Jurkat FADD-/- TNF necroptosis rescue, ATP luminescence, 24 h; 0 = TNF only, 100 = no-TNF cells | activation (protection from cell death), % at 10 µM | 0.068% of 220,000 active;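 active = activation, meaning protection from cell death, of at least 50% relative to plate controls; inactive = activation below 50%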;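 also: necroptosis triggered by 40 ng/mL TNF-alpha added together with compound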
M18AAP inhibitor: PfM18AAP inhibitors, malaria aminopeptidase, primary screen, biochemical, QFRET, recombinant enzyme; M18 aspartyl aminopeptidase (Plasmodium falciparum 3D7); H-Glu-NHMec fluorogenic cleavage; inhibition, % at 7.35 µM; 1.2% of 290,000 active; AID 1822, 2009;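 active = inhibition above the campaign mean inhibition over all tested compounds plus 3 SD, cut at about 28% in these data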;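 also: 0% = plate median of test compound wells and 100% = 2 mM ZnCl2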
p97 ATPase inh: inhibitors of human p97 ATPase, primary screen, biochemical. inhibition, % at 8 µM. Transitional endoplasmic reticulum ATPase (Homo sapiens), P55072. AID 1481, 2009. recombinant p97 ATPase, Kinase-Glo ATP luminescence, 3 h. 0.42% of 220,000 active; in the data active = inhibition above about 15%;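 also: 0% = DMSO vehicle and 100% = wells lacking enzyme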
zVAD death inh: inhibitors of zVAD-triggered necroptosis, primary screen, L929 cells; AID 1377, 2008; viability rescue, % at 10 µM; L929 zVAD necroptosis rescue, ATP luminescence, 24 h; with zVAD 60 µM; 0.38% of 220,000 active;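 active = activation, scaled between plate controls, above about 75%, limit read from the data; inactive = activation under that limit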;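 also: 0% = zVAD with DMSO and 100% = DMSO alone without zVAD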
Wee1 degr conf: Wee1 degradation inhibitors, confirmation, cell-based, HeLa, Wee1K328M-luciferase, luminescence, triplicate | shares compounds with Wee1 degr inh | HeLa Luc-Wee1K328M degradation; vehicle 0%, proteasome-blocked wells 100% | activation, % at 5 µM | 4% of 1,100 active | AID 1410, 2008; in the data active = activation above about 8.9%
The depositor's hits bear a star; . = no result shown.

SMILES	RBBP9 inh	Wee1 degr inh	TNF death inh	M18AAP inhibitor	p97 ATPase inh	zVAD death inh	Wee1 degr conf
Cc1ccc(C)c(S(=O)(=O)Nc2nc(C)c(C(=O)Nc3ccccc3)s2)c1	-10	14*	0	0	-2	1	2
CN1CCN(S(=O)(=O)c2ccc3[nH]c(=O)oc3c2)CC1	-9	4	1	-2	6	.	.
Cc1ccc(NC(=O)COC(=O)CNC(=O)c2ccc(Br)cc2)c(C)c1	-2	14*	0	-8	-3	0	1
COC(=O)c1ccc(C(NC(=O)c2cccnc2)NC(=O)c2cccnc2)cc1	-9	-1	0	4	-3	-1	.
COc1ccc(C2=NN(C(=O)CN3CCCCC3)C(c3ccc(OC)cc3)C2)cc1 (centres undefined)	-3	13*	-2	-7	-7	0	3
Cc1ccc(NC(=O)COc2ccc(Br)cc2CO)cc1	-6	-1	1	-14	-7	0	.
CCOC(=O)c1sc(NC(=O)CNC(=O)Cn2cnc3sc(C)c(C)c3c2=O)nc1C	5	11*	1	-3	2	1	-2
c1ccc2[nH]c(CCCCc3nc4ccccc4[nH]3)nc2c1	.	.	.	-2	.	.	.
O=C(O)c1ccccc1N/N=C\c1ccnc2ccccc12	-5	-2	-3	2	-1	0	.
Clc1ccc(Nc2nc(C3CC3)cs2)cc1	-6	12*	2	-2	-2	1	4
CCCCOP(=O)(c1ccc(N(C)C)cc1)C(O)c1ccc(C(C)C)cc1 (centres undefined)	.	.	.	7	.	.	.
N#CC1=C2SCN(Cc3ccco3)CN2C(=O)CC1c1ccc(Cl)cc1 (centres undefined)	3	-2	0	27	9	0	.
COCCCNC(=S)NNC(=O)c1ccccc1Br	-8	2	0	10	-1	0	.
Cc1cc(NC(=S)N(CCCN2CCN(C)CC2)Cc2ccco2)ccc1Cl	1	0	2	3	0	-1	.
Cc1cccc(NC(=O)Nc2ccc(S(N)(=O)=O)cc2)c1	-9	0	5	1	4	2	.
CC[C@H](C)[C@H](NC(N)=O)C(=O)Nc1ccc(NC(C)=O)cc1	0	-3	0	1	4	-1	.
CCCCn1c(-c2cccs2)nc2nc3ccccc3nc21	-6	13*	-2	-2	-2	0	0
COc1ccc(Cl)c2c1[nH]c1nc(SCc3cccnc3)nnc12	3	13*	1	-3	4	1	-1
COc1ccccc1/C=C/C(=O)Nc1ccc2c(c1)CCC2	-14	11*	2	-6	1	8	6
CNCCCOc1ccc(C(C)(C)c2ccccc2)cc1	-4	0	-2	0	-3	1	.
O=C(NC(=S)Nc1ccc2c(c1)OCCO2)c1cccc2ccccc12	-6	12*	-2	-1	5	.	0
O=C(O)CCCn1cc(NC(=O)c2cc(F)c(F)cc2Cl)cn1	4	1	1	-16	2	1	.
CC(=O)Nc1ccccc1C(=O)C(=O)Nc1ccc(C)c(F)c1	3	18*	1	2	1	1	8
CCOC(=O)Cn1c(C(C)=O)nc2ccccc21	-4	12*	0	-10	-2	3	0
O=c1c(Cc2c(F)cccc2Cl)c(O)ccn1CC1CCCO1 (centres undefined)	-9	12*	2	4	2	0	-2
SMILES	RBBP9 inh	Wee1 degr inh	TNF death inh	M18AAP inhibitor	p97 ATPase inh	zVAD death inh	Wee1 degr conf
O=C(Nc1ccc2c(c1)CCC2)c1cc(=O)[nH]c2ccccc12	-9	-3	-1	-16	3	2	.
Cc1ccc(-c2sc(C(=O)NN)c(C)c2C#N)cc1	-3	-3	1	-9	-3	0	.
O=C(N/N=C/c1ccc(F)cc1)c1ccccc1	-2	12*	-1	4	-1	4	3
CC(=O)Nc1ccc(NC(=O)CSc2ccc3nnc(-c4cccnc4)n3n2)cc1	.	.	.	8	.	.	.
COc1ccc(C(=O)COc2ccc(F)cc2)c(O)c1	0	18*	0	2	0	0	1
COc1cccc(OC(=O)c2cc3ccccc3oc2=O)c1	1	15*	-1	1	2	1	1
COC(=O)Cn1c(=O)c(C)nc2ccccc21	5	13*	1	-7	6	2	-4
Cn1c2c(c(=O)c3ccccc31)CCC(C)(C)O2	-7	11*	3	-7	1	2	1
COc1ccccc1CNC(=O)C1(NC(=O)Nc2ccc(C)cc2)CCCCC1	-7	11*	-3	-10	1	0	1
COc1ccc(N(CCC(=O)O)S(=O)(=O)c2ccc(C)cc2C)cc1	2	0	1	4	1	1	.
Cc1ccc(Nc2nc(-c3ccc(F)cc3)cs2)nc1	.	.	.	-3	.	.	.
C(=C\c1ccco1)/c1nc2ccccc2[nH]1	-3	14*	-6	2	-2	-1	3
NC(=S)NNC(=O)c1cccc(Br)c1	-9	-1	0	23	1	0	.
CCC(=O)N1CC2(c3ccccc3)CN(C(=O)CC)CC(c3ccccc3)(C1)C2=O	-6	12*	0	0	-4	-1	0
CCOC(=O)Nc1ccc(NS(=O)(=O)c2ccc(C)cc2)cc1	-4	-1	1	-15	-6	0	.
O=C(CN1CCN(c2ccccn2)CC1)N1CC(O)CO1 (centres undefined)	0	18*	0	2	4	0	0
